Experimental data: ChEMBL document CHEMBL4043283, “Discovery and Preclinical Development of IIIM-290, an Orally Active Potent Cyclin-Dependent Kinase Inhibitor” (J Med Chem, 2018); call rule not given here

Key:
[1] = biological target: Serine/threonine-protein kinase ICK (Homo sapiens) (UniProt Q9UPZ9); assay: Inhibition of partial length wild type human ICK expressed in mammalian expression system at 0.5 uM by KINOMEscan method relative to control
How it was run: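 Competition binding screen (KINOMEscan) at 0.5 μM; primary binding read out as % of control, lower values indicating stronger interaction.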

Salmonella typhimurium = assay: Mutagenicity in Salmonella typhimurium TA1537 at 50 ug/plate in absence of liver S9 fraction by Ames test; assay type: toxicity; conditions: salmonella enterica subsp. enterica serovar typhimurium
[2] = Metabolic stability in mouse plasma assessed as parent compound remaining after 8 hrs by HPLC method; assay type: ADME, cell-free; conditions: read-out: Stability
MIA PaCa-2 [3] = assay: Induction of apoptosis in human MIAPaCa2 cells assessed as caspase-7 cleavage by Western blot method; assay type: functional, cell-based
How it was run: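 Lysate protein quantified against a BSA standard; 70 μg resolved by SDS-PAGE, transferred to PVDF overnight at 4 °C, 30 V; blocked 1 h in 5% nonfat milk/TBST; primary antibodies 2–4 h, HRP anti-mouse secondary 1 h; ECL detection on X-ray film.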

MIA PaCa-2 [4] = assay: Cell cycle arrest in human MIAPaCa2 cells assessed as accumulation at G1 phase at 1.5 uM after 24 hrs by propidium iodide staining-based flow cytometric method (reference value: 36%); assay type: functional
[5] = Intrinsic clearance in monkey hepatocytes assessed per million cells at 3 uM after 180 mins by LC-MS/MS analysis; assay type: ADME, cell-based, Macaca mulatta, Hepatocyte; conditions: rhesus monkey, read-out: CLH
[6] = Cmax in BALB/c mouse at 30 mg/kg, po by LC-MS/MS analysis; assay type: ADME, organism-based; design: dose 30 mg/kg, route oral; conditions: in vivo
[7] = Growth inhibition of human FR2 cells after 48 hrs by MTT assay; assay type: cell-based
How it was run: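 fR2 is a normal epithelial line of ECACC type. Cells were grown in appropriate medium at 37 °C, 95% humidity, 5% CO2. Antiproliferative effect measured by MTT assay, with GI50 values derived from concentration-response testing.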

PC-3 = assay: Growth inhibition of human PC3 cells at 10 uM after 48 hrs by MTT assay relative to control; assay type: functional; conditions: PC-3, 48 h, read-out: GI
How it was run: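 Single-concentration primary screen at 10 μM by MTT assay. Cells were NCI-sourced cancer lines grown in appropriate medium at 37 °C, 95% humidity, 5% CO2. Growth inhibition is expressed relative to control.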

MIA PaCa-2 [8] = assay: Antitumor activity against human MIAPaCa2 cells xenografted in CD1 nude mouse assessed as tumor growth inhibition at 50 mg/kg, po qd administered on day 10 to 25 post tumor inoculation relative to control; assay type: functional; conditions: MIA PaCa-2, po, 240 h, read-out: TGI
[9] = Half life in human liver microsomes at 100 uM after 30 mins by LC-MS/MS analysis; assay type: ADME, microsome
DU-145 = assay: Growth inhibition of human DU145 cells after 48 hrs by MTT assay; assay type: functional; conditions: DU-145, 48 h
How it was run: (§1)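 Cancer cell lines sourced from the National Cancer Institute (USA). Cells kept in appropriate growth medium at 37 °C, 95% humidity, 5% CO2. Antiproliferation read by tetrazolium (MTT) assay. GI50 values were determined only for compounds selected after an initial single-concentration screen.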

CDK2/Cyclin O = CDK2/Cyclin O (Homo sapiens, UniProt P22674+P24941); assay: Inhibition of CDK2/cyclin O (unknown origin) after 30 mins in presence of [33P]-gamma-ATP by filter binding assay; assay type: protein-complex assay
[10] = Chemical stability of compound in SIF at pH 6.8 assessed as parent compound remaining after 8 hrs by HPLC method; assay type: physicochemical; conditions: read-out: Stability
[11] = Cmax in BALB/c mouse at 1 mg/kg, iv by LC-MS/MS analysis; assay type: ADME, organism-based; design: dose 1 mg/kg, route intravenous; conditions: in vivo
[12] = Half life in monkey liver S9 fraction preincubated for 5 mins followed by NADPH addition measured after 30 mins by LC-MS/MS analysis; assay type: ADME, tissue-based, Macaca mulatta; conditions: rhesus monkey
[13] = Intrinsic clearance in dog liver microsomes assessed per mg of protein at 100 uM after 30 mins by LC-MS/MS analysis; assay type: ADME, Canis lupus familiaris, microsome; conditions: read-out: CLH
How it was run: (§2)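 Intrinsic clearance obtained from substrate disappearance over time, reported per mg protein (microsomes, S9) or per 10^6 cells (hepatocytes).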

[14] = AUC in Sprague-Dawley rat at 3 mg/kg, po by LC-MS/MS analysis; assay type: ADME, organism-based; conditions: in vivo
[15] = Cmax in BALB/c mouse at 10 mg/kg, po by LC-MS/MS analysis; assay type: ADME, organism-based; design: dose 10 mg/kg, route oral; conditions: in vivo
[16] = Oral bioavailability in BALB/c mouse at 10 mg/kg by LC-MS/MS analysis; assay type: ADME, organism-based; conditions: in vivo
[17] = Half life in dog liver microsomes at 100 uM after 30 mins by LC-MS/MS analysis; assay type: ADME, Canis lupus familiaris, microsome
Homo sapiens = organism: Homo sapiens; assay: Selectivity ratio of IC50 for CDK2/cyclin A (unknown origin) to IC50 for CDK9/cyclin T1 (unknown origin)
T47D = assay: Growth inhibition of human T47D cells after 48 hrs by MTT assay; assay type: functional; how it was run: as §1
[18] = Tmax in Sprague-Dawley rat at 30 mg/kg, po by LC-MS/MS analysis; assay type: ADME, organism-based; conditions: in vivo
[19] = Intrinsic clearance in mouse liver microsomes assessed per mg of protein at 100 uM after 30 mins by LC-MS/MS analysis; assay type: ADME, microsome; conditions: read-out: CLH
[20] = Intrinsic clearance in human hepatocytes assessed per million cells at 3 uM after 180 mins by LC-MS/MS analysis; assay type: ADME, cell-based, Hepatocyte; conditions: read-out: CLH; how it was run: as §2
[21] = Intrinsic clearance in mouse hepatocytes assessed per million cells at 3 uM after 180 mins by LC-MS/MS analysis; assay type: ADME, cell-based, Hepatocyte; conditions: read-out: CLH
[22] = Ionization constant, pKa of compound by UV spectrophotometric analysis; assay type: physicochemical
[23] = Ratio of Cmax in BALB/c mouse at 30 mg/kg, po to GI50 for human HL60 cells
HOP-62 = assay: Growth inhibition of human HOP62 cells after 48 hrs by MTT assay; assay type: functional; conditions: HOP-62, 48 h; how it was run: as §1
[24] = Growth inhibition of human HEK293 cells after 48 hrs by MTT assay; assay type: cell-based
[25] = AUC (0 to t) in BALB/c mouse at 1 mg/kg, iv by LC-MS/MS analysis; assay type: ADME, organism-based; conditions: in vivo
CYP3A4 = CYP3A4 (Homo sapiens, UniProt P08684); assay: Inhibition of human CYP3A4 at 2 uM using fluorogenic substrate after 5 mins by fluorometric method relative to control; assay type: ADME; conditions: probe fluorogenic substrate
[26] = Pancreas to plasma partition coefficient, Kp of the compound in BALB/c mouse at 30 mg/kg, po measured at 0.5 hrs; assay type: ADME, organism-based; conditions: pancreas and plasma
[27] = Cmax in BALB/c mouse at 3 mg/kg, po by LC-MS/MS analysis; assay type: ADME, organism-based; design: dose 3 mg/kg, route oral; conditions: in vivo
Liver = assay: Intrinsic clearance in mouse liver S9 fraction assessed per mg of protein preincubated for 5 mins followed by NADPH addition measured after 30 mins by LC-MS/MS analysis; assay type: ADME, tissue-based; conditions: s9, 0.5 h
[28] = Pancreas to plasma partition coefficient, Kp of the compound in Sprague-Dawley rat at 30 mg/kg, po measured at 8 hrs; assay type: ADME, organism-based; conditions: pancreas and plasma

Chain of CYP3A4 (P08684 whole entry): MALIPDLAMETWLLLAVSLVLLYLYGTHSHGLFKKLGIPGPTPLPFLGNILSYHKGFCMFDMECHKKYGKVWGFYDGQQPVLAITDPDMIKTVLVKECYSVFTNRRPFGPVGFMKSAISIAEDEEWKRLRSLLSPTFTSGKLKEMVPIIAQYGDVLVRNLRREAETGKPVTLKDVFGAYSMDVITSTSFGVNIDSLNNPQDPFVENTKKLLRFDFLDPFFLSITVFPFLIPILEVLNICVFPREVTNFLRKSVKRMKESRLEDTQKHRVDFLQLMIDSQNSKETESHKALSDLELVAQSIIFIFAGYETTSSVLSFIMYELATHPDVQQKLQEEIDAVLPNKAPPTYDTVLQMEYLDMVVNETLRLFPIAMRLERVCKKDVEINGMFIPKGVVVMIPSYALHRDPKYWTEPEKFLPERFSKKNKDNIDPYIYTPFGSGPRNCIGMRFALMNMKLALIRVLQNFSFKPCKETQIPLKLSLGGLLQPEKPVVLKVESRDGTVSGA
Chain of Serine/threonine-protein kinase ICK (Homo sapiens) (Q9UPZ9 whole entry): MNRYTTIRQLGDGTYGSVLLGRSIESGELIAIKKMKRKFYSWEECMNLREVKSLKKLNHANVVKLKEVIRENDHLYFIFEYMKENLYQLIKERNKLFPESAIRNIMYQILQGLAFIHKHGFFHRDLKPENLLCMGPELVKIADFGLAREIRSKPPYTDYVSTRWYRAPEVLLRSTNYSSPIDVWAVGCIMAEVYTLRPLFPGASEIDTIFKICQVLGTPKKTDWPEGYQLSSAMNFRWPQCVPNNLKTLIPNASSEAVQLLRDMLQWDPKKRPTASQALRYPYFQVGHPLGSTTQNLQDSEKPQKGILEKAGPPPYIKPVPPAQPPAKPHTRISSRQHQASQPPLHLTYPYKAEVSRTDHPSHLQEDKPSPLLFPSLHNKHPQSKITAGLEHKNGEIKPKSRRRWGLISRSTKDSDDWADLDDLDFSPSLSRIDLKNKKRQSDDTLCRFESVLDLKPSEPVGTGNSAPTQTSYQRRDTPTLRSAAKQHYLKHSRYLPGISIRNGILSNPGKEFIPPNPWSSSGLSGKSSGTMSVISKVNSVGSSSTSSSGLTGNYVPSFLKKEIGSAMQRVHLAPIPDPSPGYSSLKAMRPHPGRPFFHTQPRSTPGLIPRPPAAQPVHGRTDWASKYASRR

CN1CC[C@H](c2c(O)cc(O)c3c(=O)cc(/C=C/c4c(Cl)cccc4Cl)oc23)[C@H](O)C1
inhibition [1]: > 98%
Activity (Salmonella typhimurium): Non-Toxic
remaining at 8 h [2]: 94%
Activity (MIA PaCa-2 [3]): Dose-dependent effect
Activity (MIA PaCa-2 [4]): 48%
hepatocyte CLint at 3 µM [5]: 10.6 µL/min/1e6 cells
Cmax [6]: 4.11 µM
GI50 at 48 h [7]: 19 µM
inhibition of growth at 10 µM (PC-3): 84%
inhibition in vivo at 50 mg/kg (MIA PaCa-2 [8]): 40 to 52%
half-life at 100 µM [9]: > 30 min
GI50 (DU-145): 5 µM
IC50 (CDK2/Cyclin O): 0.138 µM
remaining at 8 h [10]: 100%
Cmax [11]: 0.677 µM
half-life [12]: 56 min
microsomal CLint at 100 µM [13]: > 29 µL/min/mg
AUC [14]: 1440 nM·h
Cmax [15]: 0.67 to 1.29 µM
bioavailability [16]: 70.7%
half-life at 100 µM [17]: 24 min
Ratio IC50 (Homo sapiens): 7
GI50 (T47D): 6 µM
Tmax [18]: 60 min
microsomal CLint at 100 µM [19]: < 8.8 µL/min/mg
hepatocyte CLint at 3 µM [20]: 4.8 µL/min/1e6 cells
hepatocyte CLint at 3 µM [21]: 14.9 µL/min/1e6 cells
pKa [22]: 5.4
Ratio [23]: 4
GI50 (HOP-62): 7 µM
GI50 at 48 h [24]: 22 µM
AUC(0-t) [25]: 525 nM·h
inhibition at 5 min, 2 µM (CYP3A4): 30%
Kp at 0.5 h [26]: 14.2
Cmax [27]: 0.216 µM
CLint (Liver): 16 µL/min/mg
Kp at 8 h [28]: 10.5
